According to ChEMBL document CHEMBL3286203, “Reactive oxygen species (ROS) inducible DNA cross-linking agents and their effect on cancer cells and normal lymphocytes” (J Med Chem, 2014):
Activity calls are given as the source filed them. The calls are words filed in the database; no cut-off is given here.

Columns and labels:
[1] = Cytotoxicity against human UO31 cells after 48 hrs by SRB assay; type: functional; details: UO-31, 48 h
How it was run: (§1)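 GI50 from the NCI-60 DTP human tumour line screen. Lines grown in RPMI 1640 with 5% fetal bovine serum and 2 mM L-glutamine, plated at 5000–40 000 cells/well according to doubling time. Incubated 48 h at 37 °C, 5% CO2.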

SR = assay: Cytotoxicity against human SR cells after 48 hrs by SRB assay; type: functional; how it was run: as §1
SK-MEL-5 = assay: Cytotoxicity against human SK-MEL-5 cells after 48 hrs by SRB assay; type: functional; details: SK-MEL-5, 48 h
How it was run: (§2)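 GI50 from the NCI Developmental Therapeutics Program in vitro human tumor cell screen. Cell lines were maintained in RPMI 1640 with 5% fetal bovine serum and 2 mM L-glutamine. They were seeded at 5000–40 000 cells/well, depending on each line's doubling time, then exposed to drug for 48 h at 37 °C, 5% CO2.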

A498 = assay: Cytotoxicity against human A498 cells after 48 hrs by SRB assay; type: functional; details: A498, 48 h
How it was run: (§3)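 GI50 was determined in the NCI Developmental Therapeutics Program in vitro 60-line cancer screen. Tumour lines were maintained in RPMI 1640 containing 5% FBS and 2 mM L-glutamine. Cells were inoculated at 5000–40 000 cells/well according to each line's doubling time before drug exposure.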

[2] = Cytotoxicity against human EKVX cells after 48 hrs by SRB assay; type: functional; how it was run: as §3
[3] = Induction of [32P]-labeled 49-mer oligonucleotide duplex DNA 12 interstrand cross-linking (unknown origin) at purine nucleotide site using compound radiolabeled at 3' of 12a at 90 deg C after 30 mins by PAGE in presence of piperidine
LOX IMVI = assay: Cytotoxicity against human LOXIMVI cells after 48 hrs by SRB assay; type: functional; how it was run: as §3
SF-295 = assay: Cytotoxicity against human SF295 cells after 48 hrs by SRB assay; type: functional; details: SF-295, 48 h; how it was run: as §2
MDA-MB-468 = assay: Cytotoxicity against human MDA-MB-468 cells after 48 hrs by SRB assay; type: functional; details: MDA-MB-468, 48 h; how it was run: as §2
T47D = assay: Cytotoxicity against human T47D cells after 48 hrs by SRB assay; type: functional; how it was run: as §1
IGROV-1 = assay: Cytotoxicity against human IGROV1 cells after 48 hrs by SRB assay; type: functional; details: IGROV-1, 48 h; how it was run: as §3
NCI-H23 = assay: Cytotoxicity against human NCI-H23 cells after 48 hrs by SRB assay; type: functional; details: NCI-H23, 48 h; how it was run: as §2
[4] = Induction of [32P]-labeled 49-mer oligonucleotide duplex DNA 12 interstrand cross-linking (unknown origin) at purine nucleotide site using compound radiolabeled at 5' of 12b at 90 deg C after 30 mins by PAGE in presence of piperidine
[5] = Induction of [32P]-labeled 49-mer oligonucleotide duplex DNA 12 interstrand cross-linking (unknown origin) at purine nucleotide site using compound radiolabeled at 5' of 12a in phosphate buffer at pH 7 at 90 degC after 30 mins by PAGE
How it was run: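 Cross-linked duplex, with strand 12a 32P-labelled at the 5′ end, heated at 90 °C either in phosphate buffer pH 7.0 or in 1.0 M piperidine. Cleavage sites were assigned by denaturing PAGE against G + A sequencing and Fe·EDTA markers.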

BT-549 = assay: Cytotoxicity against human BT549 cells after 48 hrs by SRB assay; type: functional; details: BT-549, 48 h; how it was run: as §3
SW-620 = assay: Cytotoxicity against human SW620 cells after 48 hrs by SRB assay; type: functional; details: SW-620, 48 h; how it was run: as §1
RXF 393 = assay: Cytotoxicity against human RXF393 cells after 48 hrs by SRB assay; type: functional; details: RXF 393, 48 h; how it was run: as §2
Malme-3M = assay: Cytotoxicity against human MALME-3M cells after 48 hrs by SRB assay; type: functional; how it was run: as §3
[6] = Cytotoxicity against human UACC257 cells after 48 hrs by SRB assay; type: functional; details: UACC-257, 48 h; how it was run: as §1
CAKI-1 = assay: Cytotoxicity against human Caki1 cells after 48 hrs by SRB assay; type: functional; details: CAKI-1, 48 h; how it was run: as §3
786-0 = assay: Cytotoxicity against human 786-0 cells after 48 hrs by SRB assay; type: functional; details: 786-0, 48 h; how it was run: as §3
SF-268 = assay: Cytotoxicity against human SF268 cells after 48 hrs by SRB assay; type: functional; details: SF-268, 48 h; how it was run: as §2
[7] = Cytotoxicity against human UACC62 cells after 48 hrs by SRB assay; type: functional; details: UACC-62, 48 h; how it was run: as §1
K562 = assay: Cytotoxicity against human K562 cells after 48 hrs by SRB assay; type: functional; details: K562, 48 h; how it was run: as §3
MDA-MB-231 = assay: Cytotoxicity against human MDA-MB-231 cells after 48 hrs by SRB assay; type: functional; details: MDA-MB-231, 48 h; how it was run: as §2
[8] = Induction of [32P]-labeled 49-mer oligonucleotide duplex DNA 12 with GNC sequence at terminus (unknown origin) interstrand cross-linking at 50 uM after 16 hrs by PAGE in presence of H2O2
How it was run: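 32P-labelled 12a (1.0 μM) annealed with 1.5 equiv of 12b in 10 mM potassium phosphate pH 7 / 100 mM NaCl (65 °C for 3 min, then slow cooling). Duplex incubated with compound (final 1 μM–5 mM), with or without H2O2, in NaCl and potassium phosphate pH 8 at room temperature for 16 h. Quenched in formamide; 20% denaturing PAGE.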

MOLT-4 = assay: Cytotoxicity against human MOLT4 cells after 48 hrs by SRB assay; type: functional; details: MOLT-4, 48 h; how it was run: as §2
TK-10 = assay: Cytotoxicity against human TK10 cells after 48 hrs by SRB assay; type: functional; details: TK-10, 48 h; how it was run: as §1
NCI-H522 = assay: Cytotoxicity against human NCI-H522 cells after 48 hrs by SRB assay; type: functional; details: NCI-H522, 48 h; how it was run: as §2
SN12C = assay: Cytotoxicity against human SN12C cells after 48 hrs by SRB assay; type: functional; how it was run: as §2
SK-MEL-2 = assay: Cytotoxicity against human SK-MEL-2 cells after 48 hrs by SRB assay; type: functional; details: SK-MEL-2, 48 h; how it was run: as §2
[9] = Cytotoxicity against human Hs578T cells after 48 hrs by SRB assay; type: functional; details: Hs-578T; how it was run: as §3
HT-29 = assay: Cytotoxicity against human HT-29 cells after 48 hrs by SRB assay; type: functional; details: HT-29, 48 h; how it was run: as §3
DU-145 = assay: Cytotoxicity against human DU145 cells after 48 hrs by SRB assay; type: functional; details: DU-145, 48 h; how it was run: as §3
KM12 = assay: Cytotoxicity against human KM12 cells after 48 hrs by SRB assay; type: functional; details: KM12, 48 h; how it was run: as §3
[10] = Induction of [32P]-labeled 49-mer oligonucleotide duplex DNA 12 interstrand cross-linking (unknown origin) at purine nucleotide site using compound radiolabeled at 5' of 12b in phosphate buffer at pH 7 at 90 degC after 30 mins by PAGE
HOP-92 = assay: Cytotoxicity against human HOP92 cells after 48 hrs by SRB assay; type: functional; details: HOP-92, 48 h; how it was run: as §3
NCI-H322M = assay: Cytotoxicity against human NCI-H322M cells after 48 hrs by SRB assay; type: functional; how it was run: as §2

Row | SMILES | GI50 [1] | GI50 (SR) | GI50 (SK-MEL-5) | GI50 (A498) | GI50 [2] | Activity [3] | GI50 (LOX IMVI) | GI50 (SF-295) | GI50 (MDA-MB-468) | GI50 (T47D) | GI50 (IGROV-1) | GI50 (NCI-H23) | Activity [4] | Activity [5] | GI50 (BT-549) | GI50 (SW-620) | GI50 (RXF 393) | GI50 (Malme-3M) | Activity [8] | Activity [10] | other results
1 | CC1(C)OB(c2ccc(N(CCCl)CCCl)cc2)OC1(C)C | 5.78 µM | 0.63 µM | 14.5 µM | 2.81 µM | 18.6 µM | Active | 5.17 µM | 2.11 µM | 1.6 µM | 10.7 µM | 15.6 µM | 4.57 µM | Active | Active | 10.5 µM | 11.3 µM | 10.3 µM | 17.5 µM | 3% | Active | GI50 [6]: 11.6 µM; GI50 (CAKI-1): 2.78 µM; GI50 (786-0): 5.35 µM; GI50 (SF-268): 4.61 µM; GI50 [7]: 6.12 µM; GI50 (K562): 17.2 µM; GI50 (MDA-MB-231): 16.5 µM; GI50 (MOLT-4): 3.48 µM; GI50 (TK-10): 16.7 µM; GI50 (NCI-H522): 6.59 µM; GI50 (SN12C): 4.11 µM; GI50 (SK-MEL-2): 22.1 µM; GI50 [9]: 26.2 µM; GI50 (HT-29): 13.8 µM; GI50 (DU-145): 4.25 µM; GI50 (KM12): 14.9 µM; GI50 (HOP-92): 9.24 µM; GI50 (NCI-H322M): 14.7 µM
2 | CC1(C)OB(c2ccc(N(CCCl)CCOS(C)(=O)=O)cc2)OC1(C)C | 6.18 µM | 0.63 µM | 12.8 µM | 8.59 µM | 24.5 µM | Active | 4.72 µM | 2.99 µM | 1.07 µM | 8.49 µM | 13.6 µM | 4.7 µM | Active | Active | 12 µM | 11.9 µM | 5.71 µM | 14 µM | 3% | Active | GI50 [6]: 13 µM; GI50 (CAKI-1): 3.1 µM; GI50 (786-0): 6.55 µM; GI50 (SF-268): 5.39 µM; GI50 [7]: 5.83 µM; GI50 (K562): 19 µM; GI50 (MDA-MB-231): 22.1 µM; GI50 (MOLT-4): 3.74 µM; GI50 (TK-10): 18 µM; GI50 (NCI-H522): 5.99 µM; GI50 (SN12C): 4.4 µM; GI50 (SK-MEL-2): 21.5 µM; GI50 [9]: 24.1 µM; GI50 (HT-29): 14.6 µM; GI50 (DU-145): 4.52 µM; GI50 (KM12): 25.8 µM; GI50 (HOP-92): 11.5 µM; GI50 (NCI-H322M): 28.2 µM
3 | CC1(C)OB(c2ccc(N(CCBr)CCOS(C)(=O)=O)cc2)OC1(C)C |  |  |  |  |  | Active |  |  |  |  |  |  | Active | Active |  |  |  |  | 3% | Active | 
4 | CC1(C)OB(c2ccc(N(CCCl)CCBr)cc2)OC1(C)C | 6.51 µM | 0.66 µM | 13.7 µM | 5.87 µM | 22.5 µM | Active | 6.6 µM | 2.64 µM | 1.49 µM | 12 µM | 19.1 µM | 5.38 µM | Active | Active | 12.1 µM | 13.9 µM | 10.4 µM | 18.4 µM | 3% | Active | GI50 [6]: 13.4 µM; GI50 (CAKI-1): 3.52 µM; GI50 (786-0): 8.95 µM; GI50 (SF-268): 4.9 µM; GI50 [7]: 9.38 µM; GI50 (K562): 22.6 µM; GI50 (MDA-MB-231): 22.8 µM; GI50 (MOLT-4): 3.69 µM; GI50 (TK-10): 22.6 µM; GI50 (NCI-H522): 11.7 µM; GI50 (SN12C): 4.45 µM; GI50 (SK-MEL-2): 20.8 µM; GI50 [9]: 27.4 µM; GI50 (HT-29): 18.8 µM; GI50 (DU-145): 6.69 µM; GI50 (KM12): 31.3 µM; GI50 (HOP-92): 12.8 µM; GI50 (NCI-H322M): 32.5 µM
5 | CC1(C)OB(c2ccc(N(CCBr)CCBr)cc2)OC1(C)C |  |  |  |  |  | Active |  |  |  |  |  |  | Active | Active |  |  |  |  | 3% | Active | 
